# Bioassay records from PubChem.
# In the library only some 4.1% were active in any assay of this set; here they are far more common.
# APP 5'UTR act = APP 5'UTR luciferase reporter activation; SH-SY5Y APP 5'UTR luciferase reporter, luminescence; zero percent = DMSO vehicle wells; actives 1% (n = 190,000); activation, % at 2 µM; AID 1276;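 active = activation above a set limit, based on mean plus 3 SD of controls, cut at about 140% in these data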
# STAT1 activator = STAT1 signaling activation; NIH 3T3 STAT1-luciferase reporter, IFN-gamma, luminescence; 100% = IFN-gamma alone, no compound; activation (% of control), % at 5.5 µM; actives 2.6% (n = 200,000); AID 932;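 active = activation above the screen-wide mean activation plus 3 SD, cut at about 130% in these data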;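 note: raw ratio to IFN-gamma control signal so 100% means no change and 0% no light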
# FLuc inhib CS = counter-screen for luciferase assay inhibitors: firefly luciferase inhibition. ATPLite firefly luciferase biochemical luminescence, 10 min. inhibition, % at 10 µM. actives 1.5% (n = 200,000). AID 1006;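 active = inhibition above about 50% when tested at 10 µM, limit read from the data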
# Target sequence (P08659 whole entry, looked up): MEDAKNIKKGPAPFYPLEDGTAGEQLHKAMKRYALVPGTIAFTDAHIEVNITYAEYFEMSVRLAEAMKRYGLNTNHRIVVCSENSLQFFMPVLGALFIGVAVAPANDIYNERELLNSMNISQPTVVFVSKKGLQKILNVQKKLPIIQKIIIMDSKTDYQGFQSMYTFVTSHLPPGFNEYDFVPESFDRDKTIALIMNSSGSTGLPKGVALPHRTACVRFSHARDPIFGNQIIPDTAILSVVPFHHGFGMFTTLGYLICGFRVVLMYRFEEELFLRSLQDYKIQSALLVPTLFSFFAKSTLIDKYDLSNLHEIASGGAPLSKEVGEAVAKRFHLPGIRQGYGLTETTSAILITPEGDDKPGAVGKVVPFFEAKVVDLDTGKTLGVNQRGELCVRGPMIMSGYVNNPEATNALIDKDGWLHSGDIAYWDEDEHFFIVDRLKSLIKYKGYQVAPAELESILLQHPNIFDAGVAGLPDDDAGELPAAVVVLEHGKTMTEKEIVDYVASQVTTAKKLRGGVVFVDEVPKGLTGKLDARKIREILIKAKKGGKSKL
# NF-kB expr up = compounds increasing NF-kB expression in human neuronal cells; NF-kB reporter expression; hits give high values; fold change at 12.5 µM; actives 1.6% (n = 190,000); AID 1239; in the data active = fold change above about 3.3
# FLuc stim CS = firefly luciferase counter-screen for stimulation assays; P08659; ATPlite luciferase biochemical, luminescence, 10 min; 0 = ATP-free wells, 1 = DMSO control; activation factor at 10 µM; 200,000 tested, under 10 active; AID 1027;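 active = luciferase activation factor, scaled between plate controls, of at least 2 with compound at 10 µM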
#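 System: cell-free luciferase reagent; medium: PBS as buffer for the ATP substrate; doses: test compounds dosed from 2 mM stocks in 100% DMSO; incubation: 10 min, room temperature; measured by: luminescence from luciferase reaction; read-out: luciferase activation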
# * marks the source's active call; other numbers are inactive results; nt = not tested or not shown.
SMILES,APP 5'UTR act,STAT1 activator,FLuc inhib CS,NF-kB expr up,FLuc stim CS
Cc1ccc(NC(=O)c2snc3ccc(Cl)cc23)cc1C,92,130*,0,1.7,1
CC(C)CC(=O)Nc1ccc(-c2cn3ccsc3n2)cc1,169*,104,92*,6.7*,0.1
c1c2c(cc3sc(N4CCOCC4)nc13)OCCO2,81,53,84*,1,0.2
CCc1nnc(NC(=O)CSc2nnc(C)n2-c2ccc(C)cc2)s1,3,100,-2,1,1
Cc1nc2cc(NC(=O)N3c4ccccc4CC3C)ccc2o1 (stereo not drawn),95,146*,62*,1.4,0.4
C=CCn1c(SCC(N)=O)nc(C)cc1=O,-5,101,-5,1.1,1.1
CC(=O)COc1ccc2c3c(c(=O)oc2c1)CCCC3,-3,108,-2,1.7,1
CN(C)/C=N/C(=S)Nc1ccc(Br)cc1F,6,130*,7,2.2,0.9
Fc1ccc(N/N=C/c2ccc(N3CCOCC3)cc2)c(F)c1,92,131*,15,3.6*,0.9
Clc1ccc(CSc2nnc(-c3ccc4c(c3)OCO4)o2)cc1,-3,103,-3,1.2,1
O=C(Nc1ccc(NC(=O)c2ccco2)nc1)c1cccnc1,79,134*,62*,2.4,0.4
CC(C)CC(=O)Nc1ccc(C(=O)Nc2cccc(O)c2)cc1,68,132*,22,2,0.8
O=C(O)c1cc2nc(C3CC3)cc(C(F)(F)F)n2n1,-11,98,0,1,1
O=C(COC(=O)Cc1cn2ccsc2n1)NC12CC3CC(CC(C3)C1)C2,4,95,-4,1,1
CCCc1c(C)c2ccc(OCC(C)=O)cc2oc1=O,40,131*,4,2,1
Cn1ccs/c1=N\C(=O)Nc1ccccc1,66,141*,35,2.6,0.6
CCc1sc(NC(=O)CCC(=O)O)nc1-c1cc2ccccc2oc1=O,11,93,-3,1.1,1
O=C(NCc1nc2ccccc2[nH]1)c1ccc([N+](=O)[O-])cc1,-12,100,-3,0.77,1
CC(C)(C)C(=O)NC1=NCCS1,-17,94,-3,0.97,1
CCSc1nncn1/N=C/c1ccc(OC)c(OC)c1,19,102,-4,1.5,1
O=C(Nc1cccc(-c2nc3ccccc3s2)c1)c1ccc2c(c1)OCO2,-7,94,0,1.2,1
O=C(Nc1nc(-c2ccccn2)cs1)c1ccc2c(c1)OCCO2,110,131*,79*,2.7,0.2
COc1ccc(S(=O)(=O)N2CCC(C(=O)N3CCCC3)CC2)cc1,5,93,-5,0.97,1
CN(Cc1ccccc1)C(=O)COC(=O)c1ccc(Cl)cc1N,20,117,-1,1.1,1
CSc1nc2ccc(NC(=O)C3CCCO3)cc2s1 (stereo not drawn),29,132*,18,2.1,0.8
SMILES,APP 5'UTR act,STAT1 activator,FLuc inhib CS,NF-kB expr up,FLuc stim CS
CN(C)C=NC(=O)c1cc(C(=O)c2ccc(C(C)(C)C)cc2)c[nH]1,171*,141*,21,1.3,0.8
CCc1cc(C(=O)NNC(=S)NCc2ccccc2)cs1,9,103,-5,1.1,1
Cc1cc2nc(SCC(=O)Nc3nonc3C)c3c(c2cc1C)CCCC3,-1,98,-2,0.88,1
CCCN(CCC(=O)Nc1ccccc1F)CC1CC1,14,101,0,1,1
Cc1ccc(NC(=O)c2ccc(OC(=O)c3ccco3)cc2)cc1,15,134*,-2,2.8,1
O=C(NCCC1=CCCCC1)c1cnc2n(c1=O)CCS2,45,133*,-2,1.5,1
Cc1cc(C(=O)CSc2nc3ccccc3[nH]2)c(C)n1CC1CCCO1 (stereo not drawn),189*,74,48,0.43,0.5
c1ccc2[nH]c(SCC3CCCCO3)nc2c1 (stereo not drawn),152*,131*,41,3.7*,0.6
C(=N\n1cnnc1)/c1cccc2ccccc12,13,114,-1,1.1,1
Cc1cc(NC(=O)/C=C/c2ccccc2Cl)no1,83,135*,-2,2,1
CC1Oc2ccccc2C=C1/C=N/NC(=O)c1ccccc1 (stereo not drawn),44,133*,44,1.8,0.6
CN(C)c1ccc(/C=N/NC(=S)NCc2ccco2)cc1,32,104,-2,1,1
O=C(Nc1ccc2c(c1)nc1n2CCSC1)c1ccccc1,120,116,80*,3.3*,0.2
O=C(Oc1ccc(-c2cnc3ccccc3n2)cc1)c1cc([N+](=O)[O-])ccc1Cl,71,103,-1,1.7,1
Clc1cccc(-c2nc(NCCCN3CCOCC3)c3ccccc3n2)c1,-11,100,-2,nt,1
NCCCCCc1nnc(SC/C=C/c2ccccc2)o1,-9,98,-1,1.1,1
O=C(O)CSc1cc(C(=O)c2ccccc2O)cn2c(=O)c3c(-c4ccccc4)csc3nc12,-7,101,41,1.2,0.6
C=CCN(c1ccc(C(=O)Nc2ccc(C)c(C)c2)cc1)S(C)(=O)=O,4,99,-2,1.1,1
CCn1ccc(C(=O)Oc2ccc(C(C)C)cc2)n1,0,100,62*,1.2,0.4
COC(=O)c1sc(NC(=O)c2ccc(C)o2)nc1C,70,121,52*,1.3,0.5
COc1ccc(NC(=O)Cc2ccccc2)cn1,9,100,-4,1.1,1
COc1ccc(-c2nc(C3CCCCC3)no2)cc1OC,71,134*,-2,2,1
O=C(C1COc2ccccc2O1)N1CCCC1 (stereo not drawn),9,102,-2,1.4,1
COc1ccc(/C=N/c2c(-c3ccco3)nc3ccccn23)cc1OC,-14,117,80*,0.89,0.2
Cn1c(=O)[nH]c(=O)c2c1nc(NCc1ccco1)n2Cc1ccccc1Cl,-5,83,-6,0.96,1.1
SMILES,APP 5'UTR act,STAT1 activator,FLuc inhib CS,NF-kB expr up,FLuc stim CS
CNC(=O)Nc1ccc2nc(C)sc2c1,11,99,4,1.4,1
CSc1nc2sc(-c3ccccc3)cc2c(=O)n1N,2,138*,34,2,0.7
CCCCCCCN(C(=O)CCl)c1ccccc1C,12,97,-7,0.35,1.1
O=C(NC1CCCCC1)C1Cc2ccccc2CN1S(=O)(=O)c1ccc(F)cc1 (stereo not drawn),8,101,-6,0.84,1.1
CC(C)CNS(=O)(=O)c1ccc(CCC(=O)Nc2ccc3c(c2)OCO3)cc1,7,96,-5,1.2,1.1
NC(=O)CSc1nc(C2CC2)nc2sc3c(c12)CCCC3,140*,150*,52*,3.8*,0.5
c1ccc(Cn2ccc(-c3cnc(-c4ccccc4)s3)n2)cc1,125,142*,44,6.8*,0.6
